Test results reported in BindingDB's records for doi:10.1021/jm950541c (Georgia Institute of Technology, 1996).
pKi: −log10 of the molar value.

What follows are molecules tested against T1, Calpain-2 catalytic subunit (Homo sapiens, UniProt P17655) (assay: Compound was evaluated for the inhibition of Cysteine protease Calpain 2).
T1 sequence (P17655 whole entry): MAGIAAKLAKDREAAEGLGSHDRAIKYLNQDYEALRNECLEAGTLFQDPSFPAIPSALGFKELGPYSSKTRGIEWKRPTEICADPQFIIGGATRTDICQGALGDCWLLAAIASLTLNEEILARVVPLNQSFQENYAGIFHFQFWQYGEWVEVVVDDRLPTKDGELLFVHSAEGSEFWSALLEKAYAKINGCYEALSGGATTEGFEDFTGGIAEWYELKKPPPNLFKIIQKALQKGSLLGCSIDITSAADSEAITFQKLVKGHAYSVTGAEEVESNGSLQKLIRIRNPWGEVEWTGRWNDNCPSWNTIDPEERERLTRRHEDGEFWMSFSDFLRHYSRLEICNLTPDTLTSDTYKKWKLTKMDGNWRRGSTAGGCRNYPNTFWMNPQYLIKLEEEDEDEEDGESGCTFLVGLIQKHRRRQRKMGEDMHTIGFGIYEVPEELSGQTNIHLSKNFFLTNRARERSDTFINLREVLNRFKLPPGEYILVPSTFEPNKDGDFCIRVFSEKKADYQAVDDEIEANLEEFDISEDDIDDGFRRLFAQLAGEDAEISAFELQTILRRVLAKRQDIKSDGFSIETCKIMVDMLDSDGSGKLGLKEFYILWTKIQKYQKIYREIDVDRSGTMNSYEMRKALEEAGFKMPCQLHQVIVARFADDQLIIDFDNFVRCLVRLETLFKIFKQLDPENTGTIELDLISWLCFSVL
In short: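 Calpain assay in 25 mM Tris, pH 8.0, with 10 mM CaCl₂ and 5% DMSO. Suc-Leu-AMC hydrolysis was read as initial velocity (t = 30-60 s) after a 30 s delay, at room temperature. Five or more inhibitor concentrations (not above 2 × K_obs) were used at two fixed substrate levels. Ki came from Dixon plots (1/v vs I) averaged over triplicates.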

SMILES	pKi
CC(C)CC(NC(=O)C(c1ccccc1)c1ccccc1)C(=O)NC(Cc1ccccc1)C(=O)C(=O)NCC(O)c1ccccc1 (stereo unspecified) [2-Diphenylacetylamino-4-methyl-pentanoic acid [1-benzyl-2-(2-hydroxy-2-phenyl-ethylcarbamoyl)-2-oxo-ethyl]-amide]	6.14
CC(C)CC(NC(=O)C(c1ccccc1)c1ccccc1)C(=O)NC(Cc1ccccc1)C(=O)C(=O)NCc1ccccn1 (stereo unspecified) [2-Diphenylacetylamino-4-methyl-pentanoic acid {1-benzyl-2-oxo-2-[(pyridin-2-ylmethyl)-carbamoyl]-ethyl}-amide]	6.44
CCNC(=O)C(=O)C(CC)NC(=O)C(CC(C)C)NC(=O)C(c1ccccc1)c1ccccc1 (stereo unspecified) [3-(2-Diphenylacetylamino-4-methyl-pentanoylamino)-2-oxo-pentanoic acid ethylamide]	5.92
CCNC(=O)C(=O)C(CC)NC(=O)C(CC(C)C)NC(=O)Cc1cccc2ccccc12 (stereo unspecified) [3-[4-Methyl-2-(2-naphthalen-1-yl-acetylamino)-pentanoylamino]-2-oxo-pentanoic acid ethylamide]	6.60
CC(C)CC(NC(=O)OCc1ccccc1)C(=O)NC(Cc1ccccc1)C(=O)C(=O)NCC(O)c1ccc(OCc2ccccc2)c(OCc2ccccc2)c1 (stereo unspecified) [(1-{1-Benzyl-2-[2-(3,4-bis-benzyloxy-phenyl)-2-hydroxy-ethylcarbamoyl]-2-oxo-ethylcarbamoyl}-3-methyl-butyl)-carbamic acid benzyl ester]	6.17
CC(C)CC(NC(=O)OCc1ccccc1)C(=O)NC(Cc1ccccc1)C(=O)C(=O)NCC(O)c1cccc(Oc2ccccc2)c1 (stereo unspecified) [(1-{1-Benzyl-2-[2-hydroxy-2-(3-phenoxy-phenyl)-ethylcarbamoyl]-2-oxo-ethylcarbamoyl}-3-methyl-butyl)-carbamic acid benzyl ester]	6.47
CC(C)CC(NC(=O)OCc1ccccc1)C(=O)NC(Cc1ccccc1)C(=O)C(=O)NCC(O)c1cccc(C(F)(F)F)c1 (stereo unspecified) [(1-{1-Benzyl-2-[2-hydroxy-2-(3-trifluoromethyl-phenyl)-ethylcarbamoyl]-2-oxo-ethylcarbamoyl}-3-methyl-butyl)-carbamic acid benzyl ester]	6.54
CC(C)CC(NC(=O)OCc1ccccc1)C(=O)NC(Cc1ccccc1)C(=O)C(=O)NCc1ccccn1 (stereo unspecified) [(1-{1-Benzyl-2-oxo-2-[(pyridin-2-ylmethyl)-carbamoyl]-ethylcarbamoyl}-3-methyl-butyl)-carbamic acid benzyl ester]	6.57
CCC(NC(=O)C(CC(C)C)NC(=O)OCc1ccccc1)C(=O)C(=O)NCC(O)c1ccc(N(C)C)cc1 (stereo unspecified) [(1-{1-[2-(4-Dimethylamino-phenyl)-2-hydroxy-ethylaminooxalyl]-propylcarbamoyl}-3-methyl-butyl)-carbamic acid benzyl ester]	6.39
CCC(NC(=O)C(CC(C)C)NC(=O)OCc1ccccc1)C(=O)C(=O)NCC(O)c1cccc(Oc2ccccc2)c1 (stereo unspecified) [(1-{1-[2-Hydroxy-2-(3-phenoxy-phenyl)-ethylaminooxalyl]-propylcarbamoyl}-3-methyl-butyl)-carbamic acid benzyl ester]	6.23
CCC(NC(=O)C(CC(C)C)NC(=O)OCc1ccccc1)C(=O)C(=O)NCC(O)c1ccc(Oc2ccccc2)cc1 (stereo unspecified) [(1-{1-[2-Hydroxy-2-(4-phenoxy-phenyl)-ethylaminooxalyl]-propylcarbamoyl}-3-methyl-butyl)-carbamic acid benzyl ester]	6.54
CCNC(=O)C(=O)C(CC)NC(=O)C(CC(C)C)NC(=O)c1ccco1 (stereo unspecified) [Furan-2-carboxylic acid [1-(1-ethylaminooxalyl-propylcarbamoyl)-3-methyl-butyl]-amide]	6.24
CCNC(=O)C(=O)C(CC)NC(=O)C(CC(C)C)NC(=O)N1CCOCC1 (stereo unspecified) [Morpholine-4-carboxylic acid [1-(1-ethylaminooxalyl-propylcarbamoyl)-3-methyl-butyl]-amide]	5.00
CCNC(=O)C(=O)C(CC)NC(=O)C(CC(C)C)NC(=O)c1cccnc1 (stereo unspecified) [N-[1-(1-Ethylaminooxalyl-propylcarbamoyl)-3-methyl-butyl]-nicotinamide]	6.08
CCNC(=O)C(=O)C(CC)NC(=O)C(CC(C)C)NC(=O)c1cnccn1 (stereo unspecified) [Pyrazine-2-carboxylic acid [1-(1-ethylaminooxalyl-propylcarbamoyl)-3-methyl-butyl]-amide]	6.32

The next molecules have a higher pKi than those just listed; values first:

pKi	SMILES
7.13	CC(C)CC(NC(=O)C(c1ccccc1)c1ccccc1)C(=O)NC(Cc1ccccc1)C(=O)C(=O)NCCCN1CCOCC1 (stereo unspecified) [2-Diphenylacetylamino-4-methyl-pentanoic acid [1-benzyl-2-(3-morpholin-4-yl-propylcarbamoyl)-2-oxo-ethyl]-amide]
6.96	CCC(NC(=O)C(CC(C)C)NC(=O)C(c1ccccc1)c1ccccc1)C(=O)C(=O)NCCCN1CCOCC1 (stereo unspecified) [3-(2-Diphenylacetylamino-4-methyl-pentanoylamino)-2-oxo-pentanoic acid (3-morpholin-4-yl-propyl)-amide]
7.05	CCC(NC(=O)C(CC(C)C)NC(=O)C(c1ccccc1)c1ccccc1)C(=O)C(=O)NCc1ccccn1 (stereo unspecified) [3-(2-Diphenylacetylamino-4-methyl-pentanoylamino)-2-oxo-pentanoic acid (pyridin-2-ylmethyl)-amide]
6.89	CCNC(=O)C(=O)C(CC)NC(=O)C(CC(C)C)NC(=O)CCc1ccccc1 (stereo unspecified) [3-[4-Methyl-2-(3-phenyl-propionylamino)-pentanoylamino]-2-oxo-pentanoic acid ethylamide]
6.62	CC(C)CC(NC(=O)OCc1ccccc1)C(=O)NC(Cc1ccccc1)C(=O)C(=O)NCC(O)c1ccc(OCc2ccccc2)cc1 (stereo unspecified) [(1-{1-Benzyl-2-[2-(4-benzyloxy-phenyl)-2-hydroxy-ethylcarbamoyl]-2-oxo-ethylcarbamoyl}-3-methyl-butyl)-carbamic acid benzyl ester]
6.77	CC(C)CC(NC(=O)OCc1ccccc1)C(=O)NC(Cc1ccccc1)C(=O)C(=O)NCC(O)c1ccc(Oc2ccccc2)cc1 (stereo unspecified) [(1-{1-Benzyl-2-[2-hydroxy-2-(4-phenoxy-phenyl)-ethylcarbamoyl]-2-oxo-ethylcarbamoyl}-3-methyl-butyl)-carbamic acid benzyl ester]
7.64	CC(C)CC(NC(=O)OCc1ccccc1)C(=O)NC(Cc1ccccc1)C(=O)C(=O)NCc1ccc2ccccc2n1 (stereo unspecified) [(1-{1-Benzyl-2-oxo-2-[(quinolin-2-ylmethyl)-carbamoyl]-ethylcarbamoyl}-3-methyl-butyl)-carbamic acid benzyl ester]
7.30	CCC(NC(=O)C(CC(C)C)NC(=O)OCc1ccccc1)C(=O)C(=O)NCCc1c[nH]c2ccccc12 (stereo unspecified) [(1-{1-[2-(1H-Indol-3-yl)-ethylaminooxalyl]-propylcarbamoyl}-3-methyl-butyl)-carbamic acid benzyl ester]
7.00	CCC(NC(=O)C(CC(C)C)NC(=O)OCc1ccccc1)C(=O)C(=O)NCC(O)c1ccc(OCc2ccccc2)c(OCc2ccccc2)c1 (stereo unspecified) [(1-{1-[2-(3,4-Bis-benzyloxy-phenyl)-2-hydroxy-ethylaminooxalyl]-propylcarbamoyl}-3-methyl-butyl)-carbamic acid benzyl ester]
7.07	CCC(NC(=O)C(CC(C)C)NC(=O)OCc1ccccc1)C(=O)C(=O)NCCc1cccc(OC)c1 (stereo unspecified) [(1-{1-[2-(3-Methoxy-phenyl)-ethylaminooxalyl]-propylcarbamoyl}-3-methyl-butyl)-carbamic acid benzyl ester]
6.92	CCC(NC(=O)C(CC(C)C)NC(=O)OCc1ccccc1)C(=O)C(=O)NCC(O)c1ccc(OCc2ccccc2)cc1 (stereo unspecified) [(1-{1-[2-(4-Benzyloxy-phenyl)-2-hydroxy-ethylaminooxalyl]-propylcarbamoyl}-3-methyl-butyl)-carbamic acid benzyl ester]
7.22	CCC(NC(=O)C(CC(C)C)NC(=O)OCc1ccccc1)C(=O)C(=O)NCCc1ccc(O)cc1 (stereo unspecified) [(1-{1-[2-(4-Hydroxy-phenyl)-ethylaminooxalyl]-propylcarbamoyl}-3-methyl-butyl)-carbamic acid benzyl ester]
7.34	CCC(NC(=O)C(CC(C)C)NC(=O)OCc1ccccc1)C(=O)C(=O)NCCc1ccc(OC)cc1 (stereo unspecified) [(1-{1-[2-(4-Methoxy-phenyl)-ethylaminooxalyl]-propylcarbamoyl}-3-methyl-butyl)-carbamic acid benzyl ester]
6.74	CCC(NC(=O)C(CC(C)C)NC(=O)OCc1ccccc1)C(=O)C(=O)NCC(O)c1cccc(C(F)(F)F)c1 (stereo unspecified) [(1-{1-[2-Hydroxy-2-(3-trifluoromethyl-phenyl)-ethylaminooxalyl]-propylcarbamoyl}-3-methyl-butyl)-carbamic acid benzyl ester]
7.12	CCC(NC(=O)C(CC(C)C)NC(=O)OCc1ccccc1)C(=O)C(=O)NCCc1cccn1C (stereo unspecified) [(3-Methyl-1-{1-[2-(1-methyl-1H-pyrrol-2-yl)-ethylaminooxalyl]-propylcarbamoyl}-butyl)-carbamic acid benzyl ester]
6.96	CCNC(=O)C(=O)C(CC)NC(=O)C(CC(C)C)NC(=O)c1nccc2ccccc12 (stereo unspecified) [Isoquinoline-1-carboxylic acid [1-(1-ethylaminooxalyl-propylcarbamoyl)-3-methyl-butyl]-amide]
